Test results taken from ChEMBL document CHEMBL1142154, “High-level vancomycin-resistant Staphylococcus aureus isolates associated with a polymicrobial biofilm” (2007).
Values after ≈ are worked out from the molar mass of the structure shown.

Tests used:
Format in all cases: functional
[1] = tested on: Enterococcus faecium; experiment: Antibacterial activity against Enterococcus faecium isolate 5752
Summary of the method: (§1)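 MICs by broth microdilution in cation-adjusted Mueller-Hinton broth, following CLSI guidelines. Test isolates were clinical VRE (E. faecium), MRSA and VRSA recovered from patient sites or from nephrostomy tube biofilm. Biofilm isolates were obtained by PBS lumen washes of tube segments, dilution in Butterfield buffer and plating on selective and blood agars at 35°C for 24 to 48 h.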

[2] = tested on: Enterococcus faecalis; experiment: Antibacterial activity against Enterococcus faecalis isolate 5745
[3] = tested on: Enterococcus faecalis; experiment: Antibacterial activity against Enterococcus faecalis isolate 5742
[4] = tested on: Enterococcus faecium; experiment: Antibacterial activity against Enterococcus faecium isolate 5749
[5] = tested on: Enterococcus faecalis; experiment: Antibacterial activity against Enterococcus faecalis isolate 5743
[6] = tested on: Enterococcus faecalis; experiment: Antibacterial activity against Enterococcus faecalis isolate 5746
[7] = tested on: Enterococcus faecium; experiment: Antibacterial activity against Enterococcus faecium isolate 2547; summary of the method: as §1
[8] = tested on: Enterococcus faecium; experiment: Antibacterial activity against Enterococcus faecium isolate 5751
[9] = tested on: Enterococcus faecalis; experiment: Antibacterial activity against Enterococcus faecalis isolate 5744
[10] = tested on: Enterococcus faecium; experiment: Antibacterial activity against Enterococcus faecium isolate 5753
[11] = tested on: Enterococcus faecium; experiment: Antibacterial activity against Enterococcus faecium isolate 5750
[12] = tested on: Staphylococcus aureus; experiment: Antibacterial activity against vancomycin-resistant Staphylococcus aureus isolate 595; summary of the method: as §1
[13] = tested on: Staphylococcus aureus; experiment: Antibacterial activity against vancomycin-resistant Staphylococcus aureus isolate 2514; summary of the method: as §1
[14] = tested on: Staphylococcus aureus; experiment: Antibacterial activity against methicillin-resistant Staphylococcus aureus isolate 2513; summary of the method: as §1
[15] = tested on: Staphylococcus aureus; experiment: Antibacterial activity against methicillin-resistant Staphylococcus aureus isolate 5735; summary of the method: as §1
[16] = tested on: Staphylococcus aureus; experiment: Antibacterial activity against methicillin-resistant Staphylococcus aureus isolate 5737; summary of the method: as §1
[17] = tested on: Staphylococcus aureus; experiment: Antibacterial activity against vancomycin-resistant Staphylococcus aureus isolate 5734; summary of the method: as §1
[18] = tested on: Staphylococcus aureus; experiment: Antibacterial activity against methicillin-resistant Staphylococcus aureus isolate 5739; summary of the method: as §1
[19] = tested on: Staphylococcus aureus; experiment: Antibacterial activity against methicillin-resistant Staphylococcus aureus isolate 2530; summary of the method: as §1
[20] = tested on: Staphylococcus aureus; experiment: Antibacterial activity against methicillin-resistant Staphylococcus aureus isolate 5733; summary of the method: as §1
[21] = tested on: Staphylococcus aureus; experiment: Antibacterial activity against methicillin-resistant Staphylococcus aureus isolate 5736; summary of the method: as §1

Compound	MIC [1] [µg/mL]	MIC [2] [µg/mL]	MIC [3] [µg/mL]	MIC [4] [µg/mL]	MIC [5] [µg/mL]	MIC [6] [µg/mL]	MIC [7] [µg/mL]	MIC [8] [µg/mL]	MIC [9] [µg/mL]	MIC [10] [µg/mL]	MIC [11] [µg/mL]	MIC [12] [µg/mL]	MIC [13] [µg/mL]	MIC [14] [µg/mL]	MIC [15] [µg/mL]	MIC [16] [µg/mL]	MIC [17] [µg/mL]	MIC [18] [µg/mL]	MIC [19] [µg/mL]	MIC [20] [µg/mL]	also measured
O=C(N[C@H](CO)[C@H](O)c1ccc([N+](=O)[O-])cc1)C(Cl)Cl [CHLORAMPHENICOL]	8 (≈ 24.8 µM)	8 (≈ 24.8 µM)	8 (≈ 24.8 µM)	4 (≈ 12.4 µM)	8 (≈ 24.8 µM)	16 (≈ 49.5 µM)	8 (≈ 24.8 µM)	≤ 2	16 (≈ 49.5 µM)	4 (≈ 12.4 µM)	8 (≈ 24.8 µM)										
CCC[C@@H]1C[C@@H](C(=O)N[C@@H]([C@H]2O[C@H](SC)[C@H](O)[C@@H](O)[C@H]2O)[C@H](C)Cl)N(C)C1 [CLINDAMYCIN]												> 8	> 8	> 8	> 8	≤ 0.12	> 8	≤ 0.12	≤ 0.12	> 8	MIC [21]: > 8 µg/mL
C[C@H]1c2cccc(O)c2C(=O)C2=C(O)[C@]3(O)C(=O)C(C(N)=O)=C(O)[C@@H](N(C)C)[C@@H]3[C@@H](O)[C@@H]21.O [DOXYCYCLINE]	16	4	4	8	4	≤ 0.25	16	16	8	8	16	4	4	≤ 0.25	4	0.5	8	≤ 0.25	≤ 0.25	4	MIC [21]: 4 µg/mL
CC[C@H]1OC(=O)[C@H](C)[C@@H](O[C@H]2C[C@@](C)(OC)[C@@H](O)[C@H](C)O2)[C@H](C)[C@@H](O[C@@H]2O[C@H](C)C[C@H](N(C)C)[C@H]2O)[C@](C)(O)C[C@@H](C)C(=O)[C@H](C)[C@@H](O)[C@]1(C)O [ERYTHROMYCIN]	> 8	> 8	> 8	> 8	> 8	> 8	> 8	> 8	> 8	> 8	> 8	> 8	> 8	> 8	> 8	> 8	> 8	> 8	> 8	> 8	MIC [21]: > 8 µg/mL
C[C@H]1COc2c(N3CCN(C)CC3)c(F)cc3c(=O)c(C(=O)O)cn1c23.C[C@H]1COc2c(N3CCN(C)CC3)c(F)cc3c(=O)c(C(=O)O)cn1c23.O [LEVOFLOXACIN]												16	16	16	16	16	16	16	16	16	MIC [21]: 16 µg/mL
CN(C)c1ccc(O)c2c1C[C@H]1C[C@H]3[C@H](N(C)C)C(O)=C(C(N)=O)C(=O)[C@@]3(O)C(O)=C1C2=O [MINOCYCLINE]	32 (≈ 69.9 µM)	8 (≈ 17.5 µM)	8 (≈ 17.5 µM)	16 (≈ 35 µM)	8 (≈ 17.5 µM)	0.12 (≈ 0.262 µM)	32 (≈ 69.9 µM)	16 (≈ 35 µM)	16 (≈ 35 µM)	16 (≈ 35 µM)	32 (≈ 69.9 µM)										
Cc1onc(-c2ccccc2)c1C(=O)N[C@@H]1C(=O)N2[C@@H]1SC(C)(C)[C@@H]2C(=O)O [OXACILLIN]												> 16	> 16	> 16	> 16	> 16	> 16	> 16	> 16	> 16	MIC [21]: > 16 µg/mL
CC1(C)S[C@@H]2[C@H](NC(=O)Cc3ccccc3)C(=O)N2[C@H]1C(=O)O [PENICILLIN G]	128 (≈ 383 µM)	2 (≈ 5.98 µM)	2 (≈ 5.98 µM)	128 (≈ 383 µM)	2 (≈ 5.98 µM)	2 (≈ 5.98 µM)	128 (≈ 383 µM)	256 (≈ 766 µM)	2 (≈ 5.98 µM)	256 (≈ 766 µM)	256 (≈ 766 µM)										
CO[C@H]1/C=C/O[C@@]2(C)Oc3c(C)c(O)c4c(O)c(c(/C=N/N5CCN(C)CC5)c(O)c4c3C2=O)NC(=O)/C(C)=C\C=C\[C@H](C)[C@H](O)[C@@H](C)[C@@H](O)[C@@H](C)[C@H](OC(C)=O)[C@@H]1C [RIFAMPIN]	> 4	1 (≈ 1.22 µM)	1 (≈ 1.22 µM)	> 4	1 (≈ 1.22 µM)	2 (≈ 2.43 µM)	> 4	> 4	0.5 (≈ 0.608 µM)	> 4	4 (≈ 4.86 µM)										
CN(C)[C@@H]1C(O)=C(C(N)=O)C(=O)[C@@]2(O)C(O)=C3C(=O)c4c(O)cccc4[C@@](C)(O)[C@H]3C[C@@H]12 [TETRACYCLINE]	> 16	> 16	> 16	> 16	> 16	≤ 0.5	> 16	> 16	> 16	> 16	> 16	> 16	> 16	≤ 0.5	8 (≈ 18 µM)	≤ 0.5	16 (≈ 36 µM)	≤ 0.5	≤ 0.5	8 (≈ 18 µM)	MIC [21]: 8 µg/mL (≈ 18 µM)
CN[C@H](CC(C)C)C(=O)N[C@H]1C(=O)N[C@@H](CC(N)=O)C(=O)N[C@H]2C(=O)N[C@H]3C(=O)N[C@H](C(=O)N[C@H](C(=O)O)c4cc(O)cc(O)c4-c4cc3ccc4O)[C@H](O)c3ccc(c(Cl)c3)Oc3cc2cc(c3O[C@@H]2O[C@H](CO)[C@@H](O)[C@H](O)[C@H]2O[C@H]2C[C@](C)(N)[C@H](O)[C@H](C)O2)Oc2ccc(cc2Cl)[C@H]1O [VANCOMYCIN]		2 (≈ 1.38 µM)	2 (≈ 1.38 µM)		2 (≈ 1.38 µM)	2 (≈ 1.38 µM)		256 (≈ 177 µM)	2 (≈ 1.38 µM)	256 (≈ 177 µM)	256 (≈ 177 µM)	64 (≈ 44.2 µM)	32 (≈ 22.1 µM)								
GENTAMICIN												32	64	< 4	16	> 64	> 64	> 64	< 4	> 64	MIC [21]: > 64 µg/mL
